Article PMC4902112 (Biochemistry, 2009)

Experiments:
[1] = target: T1, human tear lipocalin (TL) (Homo sapiens, UniProt P31025, W35Y); assay: fluorescence enhancement and blue shift on binding; conditions: TL 4 μM, DAUDA 2 μM, 10 mM sodium phosphate, pH 7.3; fluorescent probe
[2] = target: T1, human tear lipocalin (TL); assay: DAUDA fluorescence displacement; format: binding
[3] = target: human tear lipocalin (TL) (Homo sapiens, UniProt P31025, I106W/W35Y); assay: Trp fluorescence titration, one-site fit; format: binding
Chain of human tear lipocalin (TL) (Homo sapiens, UniProt P31025, I106W/W35Y) (P31025 19-176 W35Y/I106W): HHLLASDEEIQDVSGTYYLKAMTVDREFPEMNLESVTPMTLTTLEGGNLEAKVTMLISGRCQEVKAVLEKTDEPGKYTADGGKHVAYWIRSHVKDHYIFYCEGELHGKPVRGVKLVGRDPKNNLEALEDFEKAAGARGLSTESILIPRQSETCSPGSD
Summary of the method: (§1)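 Recombinant human TL single-Trp mutants: native Trp replaced by Tyr, one site changed to Trp. Expressed in E. coli BL21(DE3); purified by gel filtration and DEAE chromatography. About 14 μM protein in 10 mM sodium phosphate, pH 7.3, at room temperature, titrated with palmitic acid or its spin-labeled analogue. 2 min equilibration per addition. Excitation 295 nm, emission read at λmax. One-site fit gave apparent Kd and stoichiometry.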

[4] = target: human tear lipocalin (TL) (Homo sapiens, UniProt P31025, C119W/W35Y); assay: Trp fluorescence titration, one-site fit; format: binding
Chain of human tear lipocalin (TL) (Homo sapiens, UniProt P31025, C119W/W35Y) (P31025 19-176 W35Y/C119W): as the sequence (P31025 19-176 W35Y/I106W) above, with W88I, C101W counted along it
Summary of the method: as §1

[5] = target: human tear lipocalin (TL) (Homo sapiens, UniProt P31025, T55W/W35Y); assay: Trp fluorescence titration, one-site fit; format: binding
Chain of human tear lipocalin (TL) (Homo sapiens, UniProt P31025, T55W/W35Y) (P31025 19-176 W35Y/T55W): as the sequence (P31025 19-176 W35Y/I106W) above, with T37W, W88I counted along it
Summary of the method: as §1

[6] = target: human tear lipocalin (TL) (Homo sapiens, UniProt P31025, W35Y/Y115W); assay: Trp fluorescence titration, one-site fit; format: binding
Chain of human tear lipocalin (TL) (Homo sapiens, UniProt P31025, W35Y/Y115W) (P31025 19-176 W35Y/Y115W): as the sequence (P31025 19-176 W35Y/I106W) above, with W88I, Y97W counted along it
Summary of the method: as §1

[7] = target: human tear lipocalin (TL) (Homo sapiens, UniProt P31025, L123W/W35Y); assay: Trp fluorescence titration, one-site fit; format: binding
Chain of human tear lipocalin (TL) (Homo sapiens, UniProt P31025, L123W/W35Y) (P31025 19-176 W35Y/L123W): as the sequence (P31025 19-176 W35Y/I106W) above, with W88I, L105W counted along it
Summary of the method: as §1

[8] = target: human tear lipocalin (TL) (Homo sapiens, UniProt P31025, L86W/W35Y); assay: Trp fluorescence titration, one-site fit; format: binding
Chain of human tear lipocalin (TL) (Homo sapiens, UniProt P31025, L86W/W35Y) (P31025 19-176 W35Y/L86W): as the sequence (P31025 19-176 W35Y/I106W) above, with L68W, W88I counted along it
Summary of the method: as §1

[9] = target: human tear lipocalin (TL) (Homo sapiens, UniProt P31025, M40W/W35Y); assay: Trp fluorescence titration, one-site fit; format: binding
Chain of human tear lipocalin (TL) (Homo sapiens, UniProt P31025, M40W/W35Y) (P31025 19-176 W35Y/M40W): as the sequence (P31025 19-176 W35Y/I106W) above, with M22W, W88I counted along it
Summary of the method: as §1

[10] = target: human tear lipocalin (TL) (Homo sapiens, UniProt P31025, L67W/W35Y); assay: Trp fluorescence titration, one-site fit; format: binding
Chain of human tear lipocalin (TL) (Homo sapiens, UniProt P31025, L67W/W35Y) (P31025 19-176 W35Y/L67W): as the sequence (P31025 19-176 W35Y/I106W) above, with L49W, W88I counted along it
Summary of the method: as §1

[11] = target: human tear lipocalin (TL) (Homo sapiens, UniProt P31025, I75W/W35Y); assay: Trp fluorescence titration, one-site fit; format: binding
Chain of human tear lipocalin (TL) (Homo sapiens, UniProt P31025, I75W/W35Y) (P31025 19-176 W35Y/I75W): as the sequence (P31025 19-176 W35Y/I106W) above, with I57W, W88I counted along it
Summary of the method: as §1

[12] = target: human tear lipocalin (TL) (Homo sapiens, UniProt P31025, G121W/W35Y); assay: Trp fluorescence titration, one-site fit; format: binding
Chain of human tear lipocalin (TL) (Homo sapiens, UniProt P31025, G121W/W35Y) (P31025 19-176 W35Y/G121W): as the sequence (P31025 19-176 W35Y/I106W) above, with W88I, G103W counted along it
Summary of the method: as §1

T1 sequence (P31025 19-176 W35Y): as the sequence (P31025 19-176 W35Y/I106W) above, with W88I counted along it

CN(C)c1cccc2c(S(=O)(=O)NCCCCCCCCCCC(=O)O)cccc12 [DAUDA, 11-((5-dimethylaminonaphthalene-1-sulfonyl)amino)undecanoic acid]
fluorescence enhancement and blue shift on binding [1]: DAUDA increases significantly and exhibits a blue shift ... when bound to TL

CCCCCCCCCCCC(=O)O [LA]
IC50 [2]: 12600 nM

CCCCCCCCCCCCCCCC(=O)O [PA]
IC50 [2]: 2300 nM | Kd [3]: 500 ± 200 nM | Kd [4]: 2800 ± 500 nM | Kd [5]: 5800 ± 600 nM | Kd [6]: 400 ± 100 nM | Kd [7]: 500 ± 100 nM | Kd [8]: 300 ± 100 nM | Kd [9]: 900 ± 200 nM | Kd [10]: 2300 ± 200 nM | Kd [11]: 500 ± 100 nM | Kd [12]: 300 ± 100 nM
